Laboratory results as given in PMC5536102 (Biochemistry, 2017).
Residues, ends and D or L forms follow the SMILES beside them.

What was measured:
[1] = target: purified human αIIbβ3 (Homo sapiens, UniProt P05106+P08514); assay type: binding; conditions: for average binding affinity constant (Kb), Kb = kon/koff: two-dimensional affinity calculated from kon and koff, Mn2+-activated αIIbβ3
Procedure, shortened: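 Peptides covalently coupled to amine-functionalized latex beads. Purified human αIIbβ3, Mn2+-activated, immobilized for 2 h at 4 °C on glutaraldehyde-activated, polyacrylamide-coated 5-μm silica pedestals. At room temperature, the laser-trapped bead oscillated at 10 Hz (0.8 μm peak-to-peak, 2000 pN/s) against the pedestal for set contact times T. Binding probability versus T was fitted kinetically; αIIbβ3 density ~3000 molecules/μm² gave kon; Kb = 1/Kd = kon/koff.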

[2] = system: αIIbβ3; conditions: based on a theoretical model; ref 49 (Dutta et al.); cited from earlier work
[3] = target: integrin αIIbβ3 headpiece (Homo sapiens) (UniProt P08514); conditions: cited from earlier work

fibrinogen, sequence (P02671 36-866): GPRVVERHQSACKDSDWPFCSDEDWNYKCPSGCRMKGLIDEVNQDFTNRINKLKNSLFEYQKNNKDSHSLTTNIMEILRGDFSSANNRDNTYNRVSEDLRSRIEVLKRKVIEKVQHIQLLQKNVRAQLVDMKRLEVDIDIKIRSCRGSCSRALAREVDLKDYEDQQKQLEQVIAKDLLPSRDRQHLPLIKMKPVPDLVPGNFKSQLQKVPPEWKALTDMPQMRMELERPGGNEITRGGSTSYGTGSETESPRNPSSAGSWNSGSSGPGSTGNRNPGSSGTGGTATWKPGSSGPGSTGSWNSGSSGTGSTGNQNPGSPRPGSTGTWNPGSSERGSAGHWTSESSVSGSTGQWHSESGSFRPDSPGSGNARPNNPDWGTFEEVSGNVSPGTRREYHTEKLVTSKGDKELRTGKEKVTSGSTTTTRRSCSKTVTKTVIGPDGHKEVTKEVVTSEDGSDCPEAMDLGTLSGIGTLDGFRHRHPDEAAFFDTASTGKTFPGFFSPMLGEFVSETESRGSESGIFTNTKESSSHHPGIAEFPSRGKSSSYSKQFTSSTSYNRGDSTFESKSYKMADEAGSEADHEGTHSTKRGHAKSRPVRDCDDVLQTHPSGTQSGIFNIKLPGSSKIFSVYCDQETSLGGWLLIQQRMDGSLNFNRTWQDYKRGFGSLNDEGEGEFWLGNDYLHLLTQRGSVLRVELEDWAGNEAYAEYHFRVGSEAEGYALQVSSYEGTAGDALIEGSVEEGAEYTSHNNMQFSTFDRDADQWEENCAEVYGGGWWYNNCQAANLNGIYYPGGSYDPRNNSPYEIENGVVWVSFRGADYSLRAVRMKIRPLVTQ
fibrinogen, sequence (P02675 45-491, further chain): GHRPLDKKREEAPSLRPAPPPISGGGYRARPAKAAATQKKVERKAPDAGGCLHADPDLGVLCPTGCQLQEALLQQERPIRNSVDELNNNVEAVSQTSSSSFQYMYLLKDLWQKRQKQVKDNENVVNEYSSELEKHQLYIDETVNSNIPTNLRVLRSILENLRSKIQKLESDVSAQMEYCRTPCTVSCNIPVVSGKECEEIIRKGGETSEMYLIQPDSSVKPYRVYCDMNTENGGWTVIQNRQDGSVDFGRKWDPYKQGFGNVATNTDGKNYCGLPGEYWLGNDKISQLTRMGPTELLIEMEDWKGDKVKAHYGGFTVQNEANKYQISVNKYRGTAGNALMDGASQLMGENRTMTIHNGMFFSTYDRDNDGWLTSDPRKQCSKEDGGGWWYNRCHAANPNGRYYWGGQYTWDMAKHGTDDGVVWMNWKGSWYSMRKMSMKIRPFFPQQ
fibrinogen, sequence (P02679 27-453, further chain): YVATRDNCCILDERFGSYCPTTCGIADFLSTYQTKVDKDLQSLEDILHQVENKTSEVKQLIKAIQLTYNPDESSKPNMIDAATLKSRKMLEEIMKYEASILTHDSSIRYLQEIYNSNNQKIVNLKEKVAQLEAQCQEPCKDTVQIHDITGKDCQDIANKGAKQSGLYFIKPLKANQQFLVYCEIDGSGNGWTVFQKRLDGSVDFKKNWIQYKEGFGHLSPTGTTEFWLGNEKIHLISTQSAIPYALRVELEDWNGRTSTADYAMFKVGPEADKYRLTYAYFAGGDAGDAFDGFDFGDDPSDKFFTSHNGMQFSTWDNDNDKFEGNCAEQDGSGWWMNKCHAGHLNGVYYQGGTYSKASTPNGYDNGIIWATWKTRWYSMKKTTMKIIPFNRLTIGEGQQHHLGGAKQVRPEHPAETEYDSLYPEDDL

In the case of `CC(C)C[C@H](NC(=O)[C@H](Cc1c[nH]cn1)NC(=O)[C@@H](N)Cc1c[nH]cn1)C(=O)NCC(=O)NCC(=O)N[C@@H](C)C(=O)N[C@@H](CCCCN)C(=O)N[C@@H](CCC(N)=O)C(=O)N[C@@H](C)C(=O)NCC(=O)N[C@@H](CC(=O)O)C(=O)N[C@H](C(=O)O)C(C)C` [γC-12, His-His-Leu-Gly-Gly-Ala-Lys-Gln-Ala-Gly-Asp-Val] (H-HHLGGAKQAGDV-OH), the koff ([1]; pH 7.4, read-out: average unbinding rate constant koff) is reported as 2.05 ± 0.59 s⁻¹ and the “average binding affinity constant (Kb), Kb = kon/koff” value [1] is reported as “(1.22 ± 0.61) × 10^12 cm^2/mol”.

For “cyclo (S,S)-L-lysyl-L-tyrosyl-glycyl-L-cystinyl-L-homoarginyl-glycyl-L-aspartyl-L-trytopanyl-L-prolyl-L-cystine [cHarGD]”, the dissociation energy [2] is given as 7 to 9 kcal/mol.

For “cyclo[Arg-Gly-Asp-D-Phe-Lys(Cys)] (head to tail) [cRGDFK]”, the “average binding affinity constant (Kb), Kb = kon/koff” value [1] was “(1.96 ± 0.65) × 10^12 cm^2/mol”.

In the case of fibrinogen (from UniProt P02671), the Kd [3] is given as 100 nM.
